Measurements: ChEMBL document CHEMBL1139866, “Synthesis and antimalarial property of orally active phenoxazinium salts” (J Med Chem, 2007)
“And” between values parts separate entries of the source, which are not always exact repeats. Equal entries are not always repeated.

Tests used:
Mus musculus [1] = assay: Effect on survival of Plasmodium berghei NK65 infected ICR mice (Mus musculus) assessed as mean survival days at 5 mg/kg, intraperitoneal after 4 days; assay type: functional
Summary of the method: (§1)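 Peters' four-day suppressive test in groups of five ICR mice infected with drug-sensitive P. berghei NK-65. Compound given ip once daily for 4 days. Day-4 parasitemia compared with untreated controls to give % suppression. Mice observed after the end of treatment to record mean survival days and the number alive on day 30.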

Plasmodium berghei [2] = assay: Antimalarial activity against Plasmodium berghei NK65 infected ICR mice (Mus musculus) as reduced parasitaemia at 5 mg/kg intraperitoneal dose on day 4; assay type: functional; design: scale not given: the % may be the effect or the level left
Summary of the method: (§2)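 Peters' four-day suppressive test with P. berghei NK-65 (drug-sensitive) in groups of five ICR mice, dosed intraperitoneally once daily for 4 days. Parasitemia on day 4 is compared with untreated infected controls to give % suppression. Survival is followed after treatment as mean survival days, observed up to day 30.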

Plasmodium falciparum = assay: Antimalarial activity against chloroquine-resistant Plasmodium falciparum K1 after 48 hrs; assay type: functional, organism-based
[3] = Ratio of EC50 for rat L6 cells to EC50 for Plasmodium falciparum K1; assay type: functional
Summary of the method: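 Selectivity index is the EC50 against rat skeletal myoblast L-6 cells divided by the in vitro EC50 against chloroquine-resistant P. falciparum K1, which was assayed by the Desjardins method.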

Plasmodium berghei [4] = assay: Antimalarial activity against Plasmodium berghei NK65 infected ICR mice (Mus musculus) as reduced parasitaemia after 20 mg/kg intraperitoneal dose on day 4; assay type: functional; design: scale not given: the % may be the effect or the level left; summary of the method: as §2
Mus musculus [5] = assay: Effect on survival of Plasmodium berghei NK65 infected ICR mice (Mus musculus) assessed as mean survival days at 10 mg/kg, intraperitoneal after 4 days; assay type: functional; summary of the method: as §1
Mus musculus [6] = assay: Effect on survival of Plasmodium berghei NK65 infected ICR mice (Mus musculus) assessed as mean survival days at 20 mg/kg, intraperitoneal after 4 days; assay type: functional; summary of the method: as §1
Mus musculus [7] = assay: Survival of Plasmodium berghei NK65 infected ICR mice (Mus musculus) at 20 mg/kg, intraperitoneal after 4 days; assay type: functional; summary of the method: as §1
Plasmodium berghei [8] = assay: Antimalarial activity against Plasmodium berghei NK65 infected ICR mice (Mus musculus) as reduced parasitaemia after 2.5 mg/kg intraperitoneal dose on day 4; assay type: functional; design: scale not given: the % may be the effect or the level left; summary of the method: as §2
Plasmodium berghei [9] = assay: Antimalarial activity against Plasmodium berghei NK65 infected ICR mice (Mus musculus) as reduced parasitaemia on 10 mg/kg intraperitoneal dose on day 4; design: scale not given: the % may be the effect or the level left
Mus musculus [10] = assay: Effect on survival of Plasmodium berghei NK65 infected ICR mice (Mus musculus) assessed as mean survival days at 2.5 mg/kg, intraperitoneal after 4 days; assay type: functional; summary of the method: as §1
Plasmodium berghei [11] = assay: Antimalarial activity against Plasmodium berghei NK65 infected ICR mice (Mus musculus) as reduced parasitaemia at 100 mg/kg/day oral dose after 4 days; design: scale not given: the % may be the effect or the level left
Rattus norvegicus [12] = assay: AUC (0-480 mins) in Wistar rat at 10 mg/kg, po; assay type: ADME, organism-based, Plasma; design: time < 8 hr, dose 10 mg/kg, route oral; details: in vivo, 8 h
Summary of the method: (§3)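 Preliminary pharmacokinetics in Wistar rats given 10 mg kg^-1 as a saline solution, either intravenously or orally. Values are the average of three animals. Half-life is determined for each route, and oral bioavailability is obtained by comparing the oral and intravenous routes.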

Plasmodium berghei [13] = assay: Antimalarial activity against Plasmodium berghei NK65 infected ICR mice (Mus musculus) as reduced parasitaemia on day 4 after 1 day at 100 mg/kg/day oral dose; design: scale not given: the % may be the effect or the level left
Plasmodium berghei [14] = assay: Antimalarial activity against Plasmodium berghei NK65 infected ICR mice (Mus musculus) as reduced parasitaemia on 25 mg/kg/day oral dose after 4 days; design: scale not given: the % may be the effect or the level left
Mus musculus [15] = assay: Effect on survival of Plasmodium berghei NK65 infected ICR mice (Mus musculus) assessed as mean survival days at 12 times of 15 mg/kg/8hrs, oral
Mus musculus [16] = assay: Effect on survival of Plasmodium berghei NK65 infected ICR mice (Mus musculus) assessed as mean survival days at 100 mg/kg/day, oral after 4 days
Mus musculus [17] = assay: Effect on survival of Plasmodium berghei NK65 infected ICR mice (Mus musculus) assessed as mean survival days at 50 mg/kg/day, oral after 4 days
[18] = Half life in Wistar rat at 10 mg/kg, po; assay type: ADME, organism-based; design: dose 10 mg/kg, route oral; details: in vivo; summary of the method: as §3
Mus musculus [19] = assay: Effect on survival of Plasmodium berghei NK65 infected ICR mice (Mus musculus) assessed as mean survival days at 12 times of 30 mg/kg/8hrs, oral
Plasmodium berghei [20] = assay: Antimalarial activity against Plasmodium berghei NK65 infected ICR mice (Mus musculus) as reduced parasitaemia after 12 doses of 15 mg/kg/8hrs; assay type: functional; design: scale not given: the % may be the effect or the level left
Summary of the method: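 Oral four-day suppressive test against P. berghei NK-65 in five ICR mice, using short-span dosing every 8 h for 12 doses in total. % parasitemia suppression on day 4 is calculated against untreated infected controls, and mean survival days and mice alive on day 30 are recorded.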

Plasmodium berghei [21] = assay: Antimalarial activity against Plasmodium berghei NK65 infected ICR mice (Mus musculus) as reduced parasitaemia after 12 oral doses of 30 mg/kg/8hrs; design: scale not given: the % may be the effect or the level left
Rattus norvegicus [22] = assay: AUC (0-480 mins) in Wistar rat at 10 mg/kg, iv; assay type: ADME, organism-based, Plasma; design: time < 8 hr, dose 10 mg/kg, route intravenous; details: in vivo, 8 h; summary of the method: as §3
[23] = Oral bioavailability in Wistar rat at 10 mg/kg, po; assay type: ADME, organism-based; details: in vivo; summary of the method: as §3
[24] = Half life in Wistar rat at 10 mg/kg, iv; assay type: ADME, organism-based; design: dose 10 mg/kg, route intravenous; details: in vivo; summary of the method: as §3
Mus musculus [25] = assay: Effect on survival of Plasmodium berghei NK65 infected ICR mice (Mus musculus) assessed as mean survival days at 90 mg/kg/day, oral after 4 days
Plasmodium berghei [26] = assay: Antimalarial activity against Plasmodium berghei NK65 infected ICR mice (Mus musculus) as reduced parasitaemia at 90 mg/kg/day oral dose after 4 days; design: scale not given: the % may be the effect or the level left
Mus musculus [27] = assay: Effect on survival of Plasmodium berghei NK65 infected ICR mice (Mus musculus) assessed as mean survival days at 25 mg/kg/day, oral after 4 days
Mus musculus [28] = assay: Effect on survival of Plasmodium berghei NK65 infected ICR mice (Mus musculus) assessed as mean survival days at 100 mg/kg/day, oral after 1 day
Plasmodium berghei [29] = assay: Antimalarial activity against Plasmodium berghei NK65 infected ICR mice (Mus musculus) as reduced parasitaemia at 50 mg/kg/day oral dose after 4 days; design: scale not given: the % may be the effect or the level left
Plasmodium berghei [30] = assay: Antimalarial activity against Plasmodium berghei NK65 infected ICR mice (Mus musculus) as reduced parasitaemia at 30 mg/kg intraperitoneal dose on day 4; assay type: functional; design: scale not given: the % may be the effect or the level left; summary of the method: as §1
Mus musculus [31] = assay: Effect on survival of Plasmodium berghei NK65 infected ICR mice (Mus musculus) assessed as mean survival days at 30 mg/kg, intraperitoneal after 4 days; assay type: functional; summary of the method: as §1
[32] = Plasmodium falciparum, K1, 48 h

CCN(C)c1ccc2nc3ccc(=[N+](C)C)cc-3oc2c1.[O-][Cl+3]([O-])([O-])[O-]
Mean survival days (Mus musculus [1]): 6.7 days
Activity (Plasmodium berghei [2]): 71.7%

CN(C)c1ccc2nc3ccc(=[N+](C)C)cc-3oc2c1.[Cl-].[Cl][Zn][Cl]
Mean survival days (Mus musculus [1]): 5.6 days
EC50 (Plasmodium falciparum; [32]): 0.0126 µM
Ratio [3]: 700
Activity (Plasmodium berghei [2]): 17.1%

CCN(CC)c1ccc2nc3ccc(=[N+](C)C)cc-3oc2c1.[Cl-]
Activity (Plasmodium berghei [4]): 100%
Mean survival days (Mus musculus [1]): 10 days
Activity (Plasmodium berghei [2]): 85.3%
Mean survival days (Mus musculus [5]): 13 days
Mean survival days (Mus musculus [6]): >17 days
Activity (Mus musculus [7]): 40%
Activity (Plasmodium berghei [8]): 58.7%
Activity (Plasmodium berghei [9]): 99.9%
Mean survival days (Mus musculus [10]): 7.8 days

CN(C)c1ccc2nc3ccc(=[N+](C)C)cc-3oc2c1.[O-][Cl+3]([O-])([O-])[O-]
Mean survival days (Mus musculus [1]): 6.7 days
Activity (Plasmodium berghei [2]): 45.9%

CCN(CC)c1ccc2nc3ccc(=[N+](C)C)cc-3oc2c1.[O-][Cl+3]([O-])([O-])[O-]
Mean survival days (Mus musculus [1]): 9.4 days
Activity (Plasmodium berghei [2]): 77%

CN(C)c1cc(O)c2nc3ccc(=[N+](C)C)cc-3oc2c1.[Cl-]
Mean survival days (Mus musculus [1]): 5.3 days
Activity (Plasmodium berghei [2]): 4.2%

CCN(CC)c1ccc2nc3ccc(N(CC)CC)cc3[o+]c2c1.[Cl-]
Activity (Plasmodium berghei [11]): 100%
AUC (Rattus norvegicus [12]): 0.69 µg·h/mL
Activity (Plasmodium berghei [13]): 100%
Activity (Plasmodium berghei [14]): 82.3%
Mean survival days (Mus musculus [15]): 14 days
Activity (Plasmodium berghei [4]): 95.8%
Mean survival days (Mus musculus [16]): >28 days
Mean survival days (Mus musculus [17]): 14 days
half-life [18]: 59.2 min
EC50 (Plasmodium falciparum): 0.0028 µM
EC50 (Plasmodium falciparum; [32]): 0.0047 µM
Ratio [3]: 830 and 2400
Mean survival days (Mus musculus [19]): >13 days
Activity (Plasmodium berghei [2]; 5 mg/kg): 80.6% and 46.3%
Mean survival days (Mus musculus [5]): >11 days
Activity (Plasmodium berghei [20]): 100%
Activity (Plasmodium berghei [21]): 100%
AUC (Rattus norvegicus [22]): 0.717 µg·h/mL
bioavailability [23]: 96.3%
half-life [24]: 5.8 min
Mean survival days (Mus musculus [25]): >24 days
Activity (Plasmodium berghei [26]): 100%
Mean survival days (Mus musculus [27]): 7.6 days
Mean survival days (Mus musculus [28]): 13 days
Activity (Plasmodium berghei [29]): 98.6%
Mean survival days (Mus musculus [6]): >14 days
Activity (Plasmodium berghei [8]): 30.5%
Activity (Plasmodium berghei [9]): 80.4%

CCCCN(CCCC)c1ccc2nc3ccc(=[N+](CC)CC)cc-3oc2c1.[Cl-]
Mean survival days (Mus musculus [1]): 16 days
EC50 (Plasmodium falciparum; [32]): 0.0024 µM
Ratio [3]: 350
Activity (Plasmodium berghei [2]): 83.1%

CCCCN(CCCC)c1ccc2nc3ccc(=[N+](C)C)cc-3oc2c1.[O-][Cl+3]([O-])([O-])[O-]
Mean survival days (Mus musculus [1]): 11.4 days
Activity (Plasmodium berghei [2]): 90.3%

CN1CCN(c2cc(OC(=O)C(C)(C)C)c3nc4ccc(=[N+](C)C)cc-4oc3c2)CC1.[Cl-]
Mean survival days (Mus musculus [1]): 5.4 days
EC50 (Plasmodium falciparum; [32]): 0.27 µM
Ratio [3]: 160
Activity (Plasmodium berghei [2]): 19.9%

CN1CCN(c2cc(O)c3nc4ccc(=[N+](C)C)cc-4oc3c2)CC1.[Cl-]
Mean survival days (Mus musculus [1]): 5.3 days
EC50 (Plasmodium falciparum; [32]): 0.2 µM
Ratio [3]: 440
Activity (Plasmodium berghei [2]): 17.4%

C[N+](C)=c1ccc2nc3ccc(N4CCNCC4)cc3oc-2c1.[Cl-]
Activity (Plasmodium berghei [11]): 100%
Activity (Plasmodium berghei [30]): 100%
Activity (Plasmodium berghei [4]): 98.1%
Mean survival days (Mus musculus [16]): 17 days
Mean survival days (Mus musculus [1]): 6 days
EC50 (Plasmodium falciparum; [32]): 0.028 µM
Ratio [3]: 2300
Activity (Plasmodium berghei [2]): 54.8%
Mean survival days (Mus musculus [5]): 7.4 days
Mean survival days (Mus musculus [6]): 17.6 days
Activity (Plasmodium berghei [9]): 78.5%
Mean survival days (Mus musculus [31]): 16.4 days

CCN(CC)CCCC(C)Nc1ccnc2cc(Cl)ccc12 (centres undefined) [CHLOROQUINE]
EC50 (Plasmodium falciparum; [32]): 1.5 µM
Ratio [3]: 32
Mean survival days (Mus musculus [5]): 22.7 days
Activity (Plasmodium berghei [9]): 90.6%
